# Experimental data: ChEMBL document CHEMBL4145462, “Nitrogen-containing ecdysteroid derivatives vs. multi-drug resistance in cancer: Preparation and antitumor activity of oximes, oxime ethers and a lactam” (Eur J Med Chem, 2018)
# pIC50: −log10 of the molar value.
# Legend:
# [1] = Synergistic cytotoxicity against mouse L5178 cells assessed as combination index at ED50 using 300:1 test compound to doxorubicin ratio after 48 hrs by MTT-based checkerboard microplate method; assay type: functional
# Outline: (§1)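 Checkerboard microplate combinations of compound with doxorubicin at constant molar ratios. 5 × 10^4 cells/well in McCoy's 5A, 48 h at 37°C, 5% CO2. MTT added to 0.5 mg/mL final for 4 h, SDS/HCl overnight, OD read at 540 and 630 nm. Combination indices derived per ratio for 50%, 75% and 90% growth inhibition by median-effect analysis.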
# [2] = Synergistic cytotoxicity against mouse L5178 cells expressing human ABCB1 assessed as combination index at ED50 using 7.5:1 test compound to doxorubicin ratio after 48 hrs by MTT-based checkerboard microplate method; assay type: functional; outline: as §1
# [3] = Synergistic cytotoxicity against mouse L5178 cells expressing human ABCB1 assessed as combination index at ED90 using 7.5:1 test compound to doxorubicin ratio after 48 hrs by MTT-based checkerboard microplate method; assay type: functional; outline: as §1
# [4] = Synergistic cytotoxicity against mouse L5178 cells expressing human ABCB1 assessed as combination index at ED90 using 30:1 test compound to doxorubicin ratio after 48 hrs by MTT-based checkerboard microplate method; assay type: functional; outline: as §1
# MDA-MB-231 = assay: Antiproliferative activity against human MDA-MB-231 cells after 72 hrs by MTT assay; assay type: functional, cell-based; conditions: MDA-MB-231, 72 h
# Outline: (§2)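 Cells grown in MEM with 10% FCS, 1% non-essential amino acids and 1% penicillin-streptomycin. Seeded at 5000 cells/well, exposed to 0.1–30.0 µM compound for 72 h. MTT (5 mg/ml solution) was then added for 4 h, formazan dissolved in DMSO, and absorbance read at 545 nm. Cisplatin served as positive control. IC50 came from sigmoidal dose–response fits (log inhibitor vs normalized response, variable slope).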
# [5] = Synergistic cytotoxicity against mouse L5178 cells expressing human ABCB1 assessed as combination index at ED75 using 7.5:1 test compound to doxorubicin ratio after 48 hrs by MTT-based checkerboard microplate method; assay type: functional; outline: as §1
# [6] = Synergistic cytotoxicity against mouse L5178 cells assessed as combination index at ED75 using 300:1 test compound to doxorubicin ratio after 48 hrs by MTT-based checkerboard microplate method; assay type: functional; outline: as §1
# [7] = Synergistic cytotoxicity against mouse L5178 cells expressing human ABCB1 assessed as combination index at ED90 using 60:1 test compound to doxorubicin ratio after 48 hrs by MTT-based checkerboard microplate method; assay type: functional; outline: as §1
# [8] = Synergistic cytotoxicity against mouse L5178 cells expressing human ABCB1 assessed as combination index at ED75 using 60:1 test compound to doxorubicin ratio after 48 hrs by MTT-based checkerboard microplate method; assay type: functional; outline: as §1
# ABCB1 (P-glycoprotein) = ABCB1 (P-glycoprotein) (Homo sapiens, UniProt P08183); assay: Inhibition of human ABCB1 expressed in mouse L5178 cells assessed as increase in rhodamine-123 accumulation at 2 uM after 10 mins by flow cytometric analysis relative to control; assay type: cell-based; conditions: mouse L5178 cells expressing human ABCB1, probe rhodamine-123
# Outline: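 Cells at 2 × 10^6/mL were preincubated 10 min with compound. Rhodamine 123 then added to 5.2 µM final, 20 min at 37 °C. Cells washed twice in PBS, resuspended and read by flow cytometry. Percent inhibition was scaled between MDR-cell accumulation (0%) and parental L5178 accumulation (100%). Controls: 100 nM tariquidar (positive) and 2% DMSO (negative).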
# [9] = Cytotoxicity against mouse L5178 cells expressing human ABCB1 after 48 hrs by MTT assay; assay type: functional, cell-based; conditions: L5178, 48 h
# Outline: (§3)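 Parental mouse lymphoma L5178 and the MDR line made by pHa MDR1/A retrovirus transfection, selected with 60 µg/L colchicine. Grown in McCoy's 5A with horse serum at 37°C, 5% CO2. 5 x 10^4 cells/well, serial compound dilutions, 48 h. MTT added to 0.5 mg/mL final for 4 h, then 10% SDS in 0.01 M HCl overnight, OD read at 540 and 630 nm. IC50 taken as median cytotoxic activity (Dm) from control lanes of checkerboard plates, n=2.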
# [10] = Synergistic cytotoxicity against mouse L5178 cells assessed as combination index at ED90 using 150:1 test compound to doxorubicin ratio after 48 hrs by MTT-based checkerboard microplate method; assay type: functional; outline: as §1
# [11] = Synergistic cytotoxicity against mouse L5178 cells assessed as combination index at ED50 using 150:1 test compound to doxorubicin ratio after 48 hrs by MTT-based checkerboard microplate method; assay type: functional; outline: as §1
# [12] = Synergistic cytotoxicity against mouse L5178 cells expressing human ABCB1 assessed as combination index at ED75 using 30:1 test compound to doxorubicin ratio after 48 hrs by MTT-based checkerboard microplate method; assay type: functional; outline: as §1
# [13] = Synergistic cytotoxicity against mouse L5178 cells expressing human ABCB1 assessed as combination index at ED90 using 15:1 test compound to doxorubicin ratio after 48 hrs by MTT-based checkerboard microplate method; assay type: functional; outline: as §1
# [14] = Synergistic cytotoxicity against mouse L5178 cells expressing human ABCB1 assessed as combination index at ED90 using 3.75:1 test compound to doxorubicin ratio after 48 hrs by MTT-based checkerboard microplate method; assay type: functional; outline: as §1
# [15] = Synergistic cytotoxicity against mouse L5178 cells expressing human ABCB1 assessed as combination index at ED75 using 15:1 test compound to doxorubicin ratio after 48 hrs by MTT-based checkerboard microplate method; assay type: functional; outline: as §1
# [16] = Synergistic cytotoxicity against mouse L5178 cells expressing human ABCB1 assessed as combination index at ED50 using 60:1 test compound to doxorubicin ratio after 48 hrs by MTT-based checkerboard microplate method; assay type: functional; outline: as §1
# SiHa = assay: Antiproliferative activity against human SiHa cells after 72 hrs by MTT assay; assay type: functional, cell-based; outline: as §2
# MCF7 = assay: Antiproliferative activity against human MCF7 cells after 72 hrs by MTT assay; assay type: functional, cell-based; conditions: MCF7, 72 h; outline: as §2
# [17] = Synergistic cytotoxicity against mouse L5178 cells assessed as combination index at ED50 using 37.5:1 test compound to doxorubicin ratio after 48 hrs by MTT-based checkerboard microplate method; assay type: functional; outline: as §1
# [18] = Synergistic cytotoxicity against mouse L5178 cells expressing human ABCB1 assessed as combination index at ED75 using 3.75:1 test compound to doxorubicin ratio after 48 hrs by MTT-based checkerboard microplate method; assay type: functional; outline: as §1
# [19] = Synergistic cytotoxicity against mouse L5178 cells assessed as combination index at ED75 using 150:1 test compound to doxorubicin ratio after 48 hrs by MTT-based checkerboard microplate method; assay type: functional; outline: as §1
# [20] = Synergistic cytotoxicity against mouse L5178 cells expressing human ABCB1 assessed as combination index at ED50 using 30:1 test compound to doxorubicin ratio after 48 hrs by MTT-based checkerboard microplate method; assay type: functional; outline: as §1
# [21] = Cytotoxicity against mouse L5178 cells after 48 hrs by MTT assay; assay type: functional, cell-based; conditions: L5178, 48 h; outline: as §3
# [22] = Synergistic cytotoxicity against mouse L5178 cells assessed as combination index at ED90 using 37.5:1 test compound to doxorubicin ratio after 48 hrs by MTT-based checkerboard microplate method; assay type: functional; outline: as §1
# [23] = Synergistic cytotoxicity against mouse L5178 cells expressing human ABCB1 assessed as combination index at ED50 using 15:1 test compound to doxorubicin ratio after 48 hrs by MTT-based checkerboard microplate method; assay type: functional; outline: as §1
# ABCB1 (P-glycoprotein), sequence (P08183 whole entry): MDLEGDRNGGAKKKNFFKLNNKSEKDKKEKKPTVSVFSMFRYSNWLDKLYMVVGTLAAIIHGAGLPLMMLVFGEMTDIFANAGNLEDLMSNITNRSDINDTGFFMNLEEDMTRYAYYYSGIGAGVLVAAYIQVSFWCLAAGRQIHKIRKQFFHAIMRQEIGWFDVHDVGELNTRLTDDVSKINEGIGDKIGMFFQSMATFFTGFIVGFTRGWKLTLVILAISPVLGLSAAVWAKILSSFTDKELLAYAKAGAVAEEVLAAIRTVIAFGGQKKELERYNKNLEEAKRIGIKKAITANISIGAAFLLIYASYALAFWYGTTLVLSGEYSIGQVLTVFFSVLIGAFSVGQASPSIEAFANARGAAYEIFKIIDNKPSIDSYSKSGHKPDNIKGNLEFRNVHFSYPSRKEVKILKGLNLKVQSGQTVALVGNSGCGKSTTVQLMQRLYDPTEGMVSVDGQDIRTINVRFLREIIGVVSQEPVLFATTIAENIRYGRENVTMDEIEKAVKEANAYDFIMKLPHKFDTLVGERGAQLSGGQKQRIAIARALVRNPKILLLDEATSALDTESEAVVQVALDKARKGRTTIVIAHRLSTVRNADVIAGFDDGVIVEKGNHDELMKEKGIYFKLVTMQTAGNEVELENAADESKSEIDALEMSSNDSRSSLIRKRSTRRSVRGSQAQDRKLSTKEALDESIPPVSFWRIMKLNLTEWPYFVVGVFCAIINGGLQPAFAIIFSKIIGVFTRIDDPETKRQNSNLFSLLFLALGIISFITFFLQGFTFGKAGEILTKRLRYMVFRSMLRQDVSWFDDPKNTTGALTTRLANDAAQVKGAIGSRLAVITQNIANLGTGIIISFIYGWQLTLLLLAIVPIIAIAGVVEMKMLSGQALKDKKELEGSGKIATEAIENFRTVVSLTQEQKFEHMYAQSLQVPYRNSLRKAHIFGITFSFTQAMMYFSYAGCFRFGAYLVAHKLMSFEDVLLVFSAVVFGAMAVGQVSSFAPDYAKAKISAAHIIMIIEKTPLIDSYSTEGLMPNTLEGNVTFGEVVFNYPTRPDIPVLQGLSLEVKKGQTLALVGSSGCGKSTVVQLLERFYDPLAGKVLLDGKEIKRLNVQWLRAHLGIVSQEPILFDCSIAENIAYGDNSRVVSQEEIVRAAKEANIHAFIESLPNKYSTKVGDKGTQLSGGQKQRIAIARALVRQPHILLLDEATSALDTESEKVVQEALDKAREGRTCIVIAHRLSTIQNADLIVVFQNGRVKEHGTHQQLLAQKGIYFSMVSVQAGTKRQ
smiles,measurement,setting,value
CO/N=C1/C=C2C3=CC[C@H]([C@@]4(C)OC(C)(C)O[C@@H]4CCC(C)(C)O)[C@@]3(C)CC[C@@H]2[C@@]2(C)C[C@@H]3OC(C)(C)O[C@@H]3C[C@@H]12,CI,[1],0.85
same,CI,[2],0.17
same,CI,[3],0.15
same,CI,[4],0.24
same,pIC50,MDA-MB-231,4.59
same,CI,[5],0.16
same,CI,[6],0.83
same,CI,[7],0.36
same,CI,[8],0.34
same,"inhibition at 10 min, 2 µM",ABCB1 (P-glycoprotein),33.4%
same,pIC50,[9],4.27
same,CI,[10],0.64
same,CI,[11],0.18
same,CI,[12],0.22
same,CI,[13],0.16
same,CI,[14],0.14
same,CI,[15],0.17
same,CI,[16],0.33
same,pIC50,SiHa,< 4.52
same,pIC50,MCF7,4.74
same,CI,[17],0.77
same,CI,[18],0.17
same,CI,[19],0.67
same,CI,[20],0.21
same,pIC50,[21],4.34
same,CI,[22],0.31
same,CI,[23],0.75
